One series has as its system MITF, tyrosinase, TRP-1. Type of series: cell-based, mouse. Particulars: 1 day, forskolin-supplemented medium. The method, boiled down: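 Melan-a cells were co-treated with 1 μM forskolin, with or without the test compound, for 1 day. Proteins were extracted in PhosphoSafe buffer, run on 10% SDS-PAGE, semidry-transferred to PVDF and blocked in 3% BSA. Blots were probed for tyrosinase, TRP-1, TRP-2, MITF and β-actin, then HRP secondary antibodies (1 h, room temperature). Detection was by ECL, with stripping before reprobing.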

The target of series [1] is T1, tyrosinase (Mus musculus, UniProt P11344).
T1 sequence (P11344 19-533): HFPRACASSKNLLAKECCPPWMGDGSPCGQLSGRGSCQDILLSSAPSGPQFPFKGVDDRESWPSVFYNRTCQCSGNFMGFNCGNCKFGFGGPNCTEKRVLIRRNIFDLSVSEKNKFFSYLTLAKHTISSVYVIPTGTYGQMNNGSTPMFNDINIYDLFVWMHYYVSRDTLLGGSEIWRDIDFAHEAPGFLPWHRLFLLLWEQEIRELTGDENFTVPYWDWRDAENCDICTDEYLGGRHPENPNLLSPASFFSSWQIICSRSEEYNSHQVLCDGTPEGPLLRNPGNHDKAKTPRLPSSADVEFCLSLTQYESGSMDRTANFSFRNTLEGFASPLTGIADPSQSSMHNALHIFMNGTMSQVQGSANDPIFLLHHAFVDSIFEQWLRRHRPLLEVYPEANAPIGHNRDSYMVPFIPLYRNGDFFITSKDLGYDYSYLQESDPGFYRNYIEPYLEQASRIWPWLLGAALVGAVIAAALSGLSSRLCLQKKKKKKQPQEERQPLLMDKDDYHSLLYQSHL
Nature of the series: Tyrosinase activity in treated melan-a cells. The class given is cell-based. Particulars: 60 μM, 3 days, 20 nM TPA; TPA alone 100%.

The subject of the next series is tyrosinase/TRP-1 complex. As to the kind of experiment: Co-immunoprecipitation with antibody against TRP-1. The note with it: 3 days, forskolin-supplemented medium. The class given is cell-based, mouse.
Series [2] has as its system melan-a melanocytes. Nature of the series: Confocal immunofluorescence microscopy of tyrosinase localization. Type of series: cell-based, mouse.
A further series has as its target T2, melan-a tyrosinase (Mus musculus, UniProt P11344).
T2 sequence (P11344 19-533): T1 sequence (P11344 19-533)
Type of series: biochemical. Particulars: for type of tyrosinase inhibition: Lineweaver–Burk plot, L-DOPA.

The subject of series [3] is melan-a melanocytes. Nature of the series: Sulforhodamine B cytotoxicity assay. Type of series: cell-based, mouse. Particulars: 3 days, with or without forskolin. The method, boiled down: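 Melan-a cells in RPMI-1640 with 5% FBS and antibiotics were seeded at 20 000 cells/0.1 mL/well. They were exposed to the test compound for 72 h in medium with 20 nM TPA, 1 μM forskolin, or vehicle alone. Viability was read by the sulforhodamine B colorimetric assay. Values are mean ± SD of triplicate experiments.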

Series [4] concerns tyrosinase. As to the kind of experiment: Glycosylation analysis of tyrosinase. The class given is cell-based, mouse. The note with it: forskolin-supplemented medium, Endo H digestion.

Regarding `OC[C@H]1O[C@@H](Oc2c(O)cc(O)cc2/C=C/c2ccc(O)cc2)[C@H](O)[C@@H](O)[C@@H]1O` [Compound 1, 2,3,5,4′-Tetrahydroxystilbene-2-O-β-D-glucopyranoside], in the series with MITF, tyrosinase, TRP-1, the TRP-1 expression result is recorded as “not prominent”, the “expression of MITF” value is listed as “suppressed” and the expression of tyrosinase entry is on record as “suppressed”. Also, the tyrosinase activity on tyrosinase [1] is 65%. The “tyrosinase co-immunoprecipitated with TRP-1” value in the series on tyrosinase/TRP-1 complex is “reduction of immunoprecipitated tyrosinase”. The “tyrosinase localization (calnexin/ER, Lamp-1/lysosome)” value in the series with melan-a melanocytes [2] (60 μM, 3 days) is “no aberrant tyrosinase is trapped in the ER and lysosome”. Also, at melan-a tyrosinase, the “type of tyrosinase inhibition” value is reported as “noncompetitive”. In addition, the “reversibility of binding to tyrosinase” value on melan-a tyrosinase (tyrosinase mixed with compound 24 h prior to kinetic analysis) is listed as “likely reversible”. Moreover, in the series on melan-a melanocytes [3], the cytotoxic effect entry is recorded as “did not exert any cytotoxic effect”. In addition, in the series with tyrosinase [4], the “immature Endo H-sensitive form of tyrosinase” value is recorded as “No immature Endo H-sensitive form of tyrosinase was present”.
`CC(=O)[C@H]1CC[C@H]2[C@@H]3CCC4=CC(=O)CC[C@]4(C)[C@H]3CC[C@]12C` [progesterone]: in the series with melan-a melanocytes [2] (15 μM, 4 days), the “colocalization of tyrosinase and Lamp-1” value was “Colocalization of both tyrosinase and Lamp-1 were also observed”.
As to `Oc1ccc(/C=C/c2cc(O)cc(O)c2)cc1` [resveratrol, reference compound], in the series on melan-a melanocytes [2] (85 μM, 1 day, positive control), the “colocalization of calnexin and tyrosinase” value is recorded as “clearly colocalize to the ER”. Besides, at melan-a tyrosinase, the Vmax is reported as 2.5 × 10^–4 ΔA490/s and the “type of tyrosinase inhibition” value was “noncompetitive”.

Source of the values: PMC4076036 (Journal of Natural Products, 2014).
